ChEMBL document CHEMBL5303300, “EUbOPEN Chemogenomics Library - Multiplex” (2023)
“And” between values parts separate entries of the source, which are not always exact repeats. Identical values can stand only once.

Tests used:
Assay type in all cases: toxicity, cell-based
Fibroblast = assay: Multiplex assay against human fibroblast; conditions: number of replicates 2
Procedure, shortened: (§1)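 With compound added, live cells were imaged on a CQ1 microscope at 37°C and 5% CO2; staining with Hoechst33342, BioTracker Green Microtubule Cytoskeleton Dye, MitoTracker Red and Annexin V Alexa Fluor 680 had been done at seeding. The CellPathfinder machine-learning gating scheme split cells into Hoechst high-intensity objects or normal cells, normal cells into healthy, pyknosed or fragmented nuclei, and pyknosed cells into mitotic or apoptotic. The tubulin, mitochondrial-mass and membrane-permeability phenotypes are per cents of healthy-nucleus cells.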

HEK-293T = assay: Multiplex assay against HEK293T; conditions: human, number of replicates 2; procedure, shortened: as §1
U2OS = assay: Multiplex assay against U2OS; conditions: human, number of replicates 2; procedure, shortened: as §1
[1] = 12 h, 1 µM, compound concentration 1 uM
[2] = 12 h, 10 µM, compound concentration 10 uM
[3] = 24 h, 1 µM, compound concentration 1 uM
[4] = 24 h, 10 µM, compound concentration 10 uM
[5] = 48 h, 1 µM, compound concentration 1 uM
[6] = 48 h, 10 µM, compound concentration 10 uM

## COCCN1CCN(CCn2ccc(Nc3ncc4c(n3)-c3c(nn(C)c3-c3ccccc3)C[C@H]4C)n2)CC1
Fibroblast; [1]
  Population Apoptotic (%): 48% and 20%
  Population Fragmented Nuclei (%): 9% and 8%
  Population Healthy Nuclei (%): 73% and 72%
  Population Hoechst High Intensity Objects (%): 0%
  Population Membrane Permeable-Phenotype (%): 4% and 8%
  Population Mitochondria Different-Phenotype (%): 0% and 1%
  Population Mitotic Cells (%): 51% and 79%
  Population Normal (%): 100%
  Population Pyknosed Nuclei (%): 16% and 19%
  Population Tubulin-Different-Phenotype (%): 16% and 12%
  Total Cell Count: 202 and 275
Fibroblast; [2]
  Population Apoptotic (%): 32% and 46%
  Population Fragmented Nuclei (%): 13% and 20%
  Population Healthy Nuclei (%): 57% and 61%
  Population Hoechst High Intensity Objects (%): 0%
  Population Membrane Permeable-Phenotype (%): 12% and 5%
  Population Mitochondria Different-Phenotype (%): 2%
  Population Mitotic Cells (%): 67% and 53%
  Population Normal (%): 99%
  Population Pyknosed Nuclei (%): 29% and 18%
  Population Tubulin-Different-Phenotype (%): 58% and 32%
  Total Cell Count: 222 and 175
Fibroblast; [3]
  Population Apoptotic (%): 51% and 44%
  Population Fragmented Nuclei (%): 10% and 11%
  Population Healthy Nuclei (%): 72% and 69%
  Population Hoechst High Intensity Objects (%): 0%
  Population Membrane Permeable-Phenotype (%): 5% and 4%
  Population Mitochondria Different-Phenotype (%): 0%
  Population Mitotic Cells (%): 48% and 55%
  Population Normal (%): 99%
  Population Pyknosed Nuclei (%): 16% and 19%
  Population Tubulin-Different-Phenotype (%): 14% and 10%
  Total Cell Count: 188 and 271
Fibroblast; [4]
  Population Apoptotic (%): 57% and 51%
  Population Fragmented Nuclei (%): 13% and 16%
  Population Healthy Nuclei (%): 59% and 64%
  Population Hoechst High Intensity Objects (%): 1% and 0%
  Population Membrane Permeable-Phenotype (%): 7% and 3%
  Population Mitochondria Different-Phenotype (%): 4% and 5%
  Population Mitotic Cells (%): 42% and 48%
  Population Normal (%): 98% and 100%
  Population Pyknosed Nuclei (%): 27% and 19%
  Population Tubulin-Different-Phenotype (%): 53% and 29%
  Total Cell Count: 201 and 173
Fibroblast; [5]
  Population Apoptotic (%): 52% and 60%
  Population Fragmented Nuclei (%): 10% and 12%
  Population Healthy Nuclei (%): 74% and 72%
  Population Hoechst High Intensity Objects (%): 0%
  Population Membrane Permeable-Phenotype (%): 6% and 4%
  Population Mitochondria Different-Phenotype (%): 0%
  Population Mitotic Cells (%): 48% and 39%
  Population Normal (%): 100% and 99%
  Population Pyknosed Nuclei (%): 14% and 15%
  Population Tubulin-Different-Phenotype (%): 12% and 6%
  Total Cell Count: 171 and 271
Fibroblast; [6]
  Population Apoptotic (%): 63% and 46%
  Population Fragmented Nuclei (%): 16% and 15%
  Population Healthy Nuclei (%): 65% and 66%
  Population Hoechst High Intensity Objects (%): 0%
  Population Membrane Permeable-Phenotype (%): 8% and 6%
  Population Mitochondria Different-Phenotype (%): 3% and 8%
  Population Mitotic Cells (%): 36% and 53%
  Population Normal (%): 99%
  Population Pyknosed Nuclei (%): 18% and 17%
  Population Tubulin-Different-Phenotype (%): 43% and 17%
  Total Cell Count: 201 and 161
HEK-293T; [1]
  Population Apoptotic (%): 55% and 57%
  Population Fragmented Nuclei (%): 2% and 5%
  Population Healthy Nuclei (%): 86% and 79%
  Population Hoechst High Intensity Objects (%): 14% and 13%
  Population Membrane Permeable-Phenotype (%): 3%
  Population Mitochondria Different-Phenotype (%): 44% and 55%
  Population Mitotic Cells (%): 44% and 42%
  Population Normal (%): 85% and 86%
  Population Pyknosed Nuclei (%): 11% and 15%
  Population Tubulin-Different-Phenotype (%): 73% and 85%
  Total Cell Count: 402 and 361
HEK-293T; [2]
  Population Apoptotic (%): 66% and 76%
  Population Fragmented Nuclei (%): 5%
  Population Healthy Nuclei (%): 76% and 78%
  Population Hoechst High Intensity Objects (%): 21% and 20%
  Population Membrane Permeable-Phenotype (%): 2%
  Population Mitochondria Different-Phenotype (%): 65% and 76%
  Population Mitotic Cells (%): 33% and 23%
  Population Normal (%): 78% and 79%
  Population Pyknosed Nuclei (%): 18% and 16%
  Population Tubulin-Different-Phenotype (%): 94% and 95%
  Total Cell Count: 332 and 297
HEK-293T; [3]
  Population Apoptotic (%): 48% and 64%
  Population Fragmented Nuclei (%): 7% and 3%
  Population Healthy Nuclei (%): 86% and 90%
  Population Hoechst High Intensity Objects (%): 15% and 17%
  Population Membrane Permeable-Phenotype (%): 1% and 2%
  Population Mitochondria Different-Phenotype (%): 30% and 33%
  Population Mitotic Cells (%): 52% and 35%
  Population Normal (%): 84% and 82%
  Population Pyknosed Nuclei (%): 6%
  Population Tubulin-Different-Phenotype (%): 74% and 75%
  Total Cell Count: 473 and 331
HEK-293T; [4]
  Population Apoptotic (%): 71% and 78%
  Population Fragmented Nuclei (%): 5% and 2%
  Population Healthy Nuclei (%): 72% and 83%
  Population Hoechst High Intensity Objects (%): 25% and 24%
  Population Membrane Permeable-Phenotype (%): 1% and 2%
  Population Mitochondria Different-Phenotype (%): 71% and 75%
  Population Mitotic Cells (%): 28% and 21%
  Population Normal (%): 74% and 75%
  Population Pyknosed Nuclei (%): 22% and 14%
  Population Tubulin-Different-Phenotype (%): 90% and 92%
  Total Cell Count: 250 and 217
HEK-293T; [5]
  Population Apoptotic (%): 73% and 30%
  Population Fragmented Nuclei (%): 12% and 8%
  Population Healthy Nuclei (%): 84% and 87%
  Population Hoechst High Intensity Objects (%): 27% and 18%
  Population Membrane Permeable-Phenotype (%): 4% and 2%
  Population Mitochondria Different-Phenotype (%): 5% and 10%
  Population Mitotic Cells (%): 26% and 70%
  Population Normal (%): 72% and 81%
  Population Pyknosed Nuclei (%): 3% and 4%
  Population Tubulin-Different-Phenotype (%): 63% and 68%
  Total Cell Count: 864 and 570
HEK-293T; [6]
  Population Apoptotic (%): 66%
  Population Fragmented Nuclei (%): 7% and 6%
  Population Healthy Nuclei (%): 89% and 82%
  Population Hoechst High Intensity Objects (%): 24% and 20%
  Population Membrane Permeable-Phenotype (%): 0% and 4%
  Population Mitochondria Different-Phenotype (%): 49% and 51%
  Population Mitotic Cells (%): 33%
  Population Normal (%): 75% and 79%
  Population Pyknosed Nuclei (%): 3% and 10%
  Population Tubulin-Different-Phenotype (%): 86% and 82%
  Total Cell Count: 245 and 220
U2OS; [1]
  Population Apoptotic (%): 40% and 50%
  Population Healthy Nuclei (%): 84% and 72%
  Population Hoechst High Intensity Objects (%): 0%
  Population Membrane Permeable-Phenotype (%): 1% and 5%
  Population Mitochondria Different-Phenotype (%): 0%
  Population Mitotic Cells (%): 59% and 50%
  Population Normal (%): 100%
  Population Pyknosed Nuclei (%): 11% and 7%
  Population Tubulin-Different-Phenotype (%): 82% and 40%
U2OS; [2]
  Population Apoptotic (%): 46% and 63%
  Population Fragmented Nuclei (%): 8% and 4%
  Population Healthy Nuclei (%): 61% and 79%
  Population Hoechst High Intensity Objects (%): 0%
  Population Membrane Permeable-Phenotype (%): 6% and 7%
  Population Mitochondria Different-Phenotype (%): 6% and 8%
  Population Mitotic Cells (%): 53% and 36%
  Population Normal (%): 100% and 99%
  Population Pyknosed Nuclei (%): 30% and 16%
  Population Tubulin-Different-Phenotype (%): 20% and 35%
U2OS; [3]
  Population Apoptotic (%): 58% and 83%
  Population Fragmented Nuclei (%): 2% and 10%
  Population Healthy Nuclei (%): 86% and 81%
  Population Hoechst High Intensity Objects (%): 0%
  Population Membrane Permeable-Phenotype (%): 0% and 7%
  Population Mitochondria Different-Phenotype (%): 0% and 1%
  Population Mitotic Cells (%): 41% and 16%
  Population Normal (%): 100%
  Population Pyknosed Nuclei (%): 11% and 8%
  Population Tubulin-Different-Phenotype (%): 83% and 47%
U2OS; [4]
  Population Apoptotic (%): 86% and 70%
  Population Fragmented Nuclei (%): 12% and 4%
  Population Healthy Nuclei (%): 63% and 78%
  Population Hoechst High Intensity Objects (%): 0%
  Population Membrane Permeable-Phenotype (%): 5% and 4%
  Population Mitochondria Different-Phenotype (%): 5% and 12%
  Population Mitotic Cells (%): 13% and 29%
  Population Normal (%): 100%
  Population Pyknosed Nuclei (%): 23% and 16%
  Population Tubulin-Different-Phenotype (%): 40% and 37%
U2OS; [5]
  Population Apoptotic (%): 58% and 45%
  Population Fragmented Nuclei (%): 10% and 1%
  Population Healthy Nuclei (%): 68% and 89%
  Population Hoechst High Intensity Objects (%): 0%
  Population Membrane Permeable-Phenotype (%): 9% and 1%
  Population Mitochondria Different-Phenotype (%): 0%
  Population Mitotic Cells (%): 41% and 54%
  Population Normal (%): 100%
  Population Pyknosed Nuclei (%): 21% and 8%
  Population Tubulin-Different-Phenotype (%): 54% and 80%
U2OS; [6]
  Population Apoptotic (%): 88% and 91%
  Population Fragmented Nuclei (%): 12% and 6%
  Population Healthy Nuclei (%): 70% and 78%
  Population Hoechst High Intensity Objects (%): 0%
  Population Membrane Permeable-Phenotype (%): 10%
  Population Mitochondria Different-Phenotype (%): 2% and 9%
  Population Mitotic Cells (%): 11% and 8%
  Population Normal (%): 100% and 99%
  Population Pyknosed Nuclei (%): 16% and 14%
  Population Tubulin-Different-Phenotype (%): 38% and 34%
